CendR NRP1 mod = modulators of CendR peptide binding to NRP-1, primary screen, biochemical, fluorescence polarization, uHTS; hit rate 0.85% among 360,000; Neuropilin-1 (Homo sapiens), O14786; inhibition, % at 25 µM; FAM-RPARPAR peptide binding to NRP-1;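 active means inhibition or corrected inhibition above about 18%, plus a signal ratio from 0.5 to 1.5, limit read from the data, passing the limit was not always enough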
SENP1 inh = human SENP1 catalytic domain inhibitors, primary screen, biochemical, FRET, uHTS; hit rate 0.21% among 360,000; recombinant SENP1 catalytic domain, CyPet-SUMO1-YPet FRET cleavage; Sentrin-specific protease 1 (Homo sapiens), Q9P0U3; inhibition, % at 10 µM;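 active means inhibition at least 30% at 10 µM, raw YFP signal under a set limit, fluorescence ratio 0.5 to 1.5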
Target sequence (Q9P0U3 419-644 limits assumed): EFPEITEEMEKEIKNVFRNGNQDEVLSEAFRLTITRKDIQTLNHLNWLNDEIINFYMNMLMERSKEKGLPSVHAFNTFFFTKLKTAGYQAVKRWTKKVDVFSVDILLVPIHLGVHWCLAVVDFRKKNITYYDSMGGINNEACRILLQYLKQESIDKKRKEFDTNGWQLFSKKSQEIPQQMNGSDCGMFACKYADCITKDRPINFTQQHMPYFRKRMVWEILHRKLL
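Material: hSENP1 catalytic domain, recombinant; medium: Tris pH 8 with BME, BSA, NP40 and catalase; compound: single concentration of 10 µM compound, 0.5% DMSO final; technique: FRET read of cyan and yellow fluorescence; timing: 50 min enzyme reaction, room temperature, light-protected; reagent: SFCypet-SUMO1-SFYpet substrate at 25 nM; control set: no-enzyme low, enzyme-DMSO high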
MT1-MMP act inh = blockers of MT1-MMP proenzyme processing, primary screen, HT1080 RFP-PRO-GFP cells, GFP/RFP fluorescence | GFP/RFP ratio fluorescence, overnight; percent of plate control window, DMSO zero | AID 651647, 2012 | hit rate 0.061% among 360,000 | GFP/RFP ratio change, % at 20 µM;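 active means GFP/RFP ratio change of at least 30% with cell ATP level not reduced by more than half and red fluorescence within 50% of control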
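Assay system: HT1080 RFP-PRO-GFP cells | Dosing: 20 µM single dose, 1% DMSO | Incubation: Cells overnight before dosing, compound overnight, 37 °C, 5% CO2 | Evaluation: GFP/RFP fluorescence ratio | Control set: DMSO-only wells and HT1080 RFP-L50D-GFP cell wells as references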
DAGLB inh = DAGLB lipase inhibitors, primary screen, biochemical, fluorescence, HTS | Diacylglycerol lipase-beta (Homo sapiens), Q8NCG7 | HEK293T DAGLB membrane lysate, EnzChek fluorogenic substrate | inhibition, % at 5.17 µM | hit rate 0.059% among 340,000; in the data active means inhibition above about 34%
MIN6 prolif = inducers of MIN6 beta-cell proliferation, primary screen, ATP luminescence, uHTS; AID 2380, 2010; proliferation, % at 10 µM; hit rate 0.29% among 330,000; MIN6 cells proliferation, ATPlite luminescence, 48 h; cells starved in 0.2% serum; 100% = growth in 10% serum;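 active means compounds whose signal lies at least 3.5 SD above the mean of all wells on their plate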
Myeloid diff MLP = induction of myeloid progenitor differentiation, primary screen, cell-based, flow cytometry, MLPCN library; ER-HoxA9 myeloid progenitors, lysozyme-GFP differentiation; calls only at 10 µM; hit rate 1% among 360,000;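 active means normalized GFP-positive differentiation at or above the plate's own cutoff, the solvent-only control mean plus 3 SD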;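 further: cells exposed to compound for four days before flow analysis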
Myeloid diff = inducers of myeloid progenitor differentiation, confirmation, cell-based, GFP/Mac1 flow cytometry, cherry pick 01; shares compounds with Myeloid diff MLP; ER-HoxA9 myeloid progenitors, GFP/Mac1 double-positive flow; calls only; hit rate 2% among 2,300;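 active means share of green or green-and-red cells above 9 and 9% in run 1 or 4 and 3% in run 2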
GFP autofluor = flagged as fluorescent in myeloid differentiation counter-screen. shares compounds with Myeloid diff MLP. ER-HoxA9 myeloid progenitors, no estrogen, GFP autofluorescence flow cytometry; vehicle wells 0%, positive control 100%. fluorescence response, % (test concentration not listed). hit rate 7.4% among 2,300. AID 651707;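 active means over 5% cells positive for green fluorescent reporter, or over 2% positive for both it and APC stain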
Large screens that a line does not name were inactive (follow-up assays come after a bar, where shown). A selection: hits, their analogues and other compounds. The true share with any hit is near 2.4%.

O=C(CCS(=O)(=O)c1cc2c(cc1Cl)NC(=O)CO2)NCCc1ccccc1	none
O=C(O)c1ccc(Nc2ncnc3scc(-c4ccccc4)c23)cc1	Myeloid diff MLP active | Myeloid diff inactive | GFP autofluor inactive
O=C(NCCc1c[nH]c2ccccc12)OC1CC2CC1[C@H]1CCCCN1C2=O (stereo partly specified)	none (no result: DAGLB inh, MIN6 prolif)
CCOc1ccc(N(Cc2cc3cc(OC)ccc3[nH]c2=O)C(=O)C2CCCO2)cc1 (stereo unspecified)	Myeloid diff MLP active | Myeloid diff inactive | GFP autofluor inactive
CC1(C)OC(=O)N(CCc2ccccc2)C1(C)O (stereo unspecified)	none | Myeloid diff inactive | GFP autofluor inactive
C=CC[C@H](CC(=O)N(CCO)Cc1ccccc1)C(=O)N[C@@H](COC(=O)[C@@H](CC=C)Cc1ccc(F)cc1)Cc1c[nH]c2ccccc12	none | Myeloid diff inactive | GFP autofluor inactive
O=C(COC(=O)c1ccc(N2CCCC2=O)cc1)Nc1ccccc1	none
CCc1nc2ccc(C(=O)N3CCN(c4ccccc4)CC3)cn2c1N(C)CCC(C)C	none (no result: DAGLB inh, MIN6 prolif)
Cc1ccc(OCC(=O)N2CCCCC2)c(Br)c1	none | Myeloid diff inactive | GFP autofluor inactive
COc1ccc(-c2nc(CSCC(=O)NCCC3=CCCCC3)c(C)o2)cc1OC	none
COc1cccc(C(=O)N2CCCN(C)CC2)c1OC	none
O=C1C=C(O)CC2(CCCCC2)C1	Myeloid diff MLP active (no result: DAGLB inh, MIN6 prolif) | Myeloid diff inactive | GFP autofluor inactive
O=S(=O)(NCC(c1ccco1)N1CCc2ccccc2C1)c1ccc(Br)cc1 (stereo unspecified)	none
O=[N+]([O-])c1ccc(C[n+]2cccc3c4ccccc4ccc32)cc1	none | Myeloid diff active | GFP autofluor inactive
Nc1nc(COc2ccccc2C=O)nc(Nc2ccccc2)n1	none
CN1C(=O)N2CN(C3CCCCC3)CN3C(=O)N(C)C1C23 (stereo unspecified)	none | Myeloid diff inactive | GFP autofluor inactive
O=C(/C=C\Nc1ccccn1)c1ccc(Cl)cc1	Myeloid diff MLP active | Myeloid diff inactive | GFP autofluor inactive
Cc1ccc(S(=O)(=O)N2CCCCC2CCNC(=O)C(=O)Nc2ccccc2F)cc1 (stereo unspecified)	Myeloid diff MLP active | Myeloid diff inactive | GFP autofluor inactive
CCN(CC)S(=O)(=O)c1cc(OCC(N)=O)c(C)cc1Cl	none | Myeloid diff inactive | GFP autofluor inactive
Cc1ccc(S(=O)(=O)CCC(=O)Nc2nc(-c3ccccn3)cs2)cc1	Myeloid diff MLP active | Myeloid diff inactive | GFP autofluor inactive
O=C(N/N=C/C1CC=CCC1)c1ccc(O)cc1O (stereo unspecified)	none
CN(C(=O)c1ccc(NC(=O)Cc2cccc(NC(=O)C3CCN(C(=O)CCc4ccccc4)CC3)c2)cc1)C1CCCC1	none
CC(C)(C)c1ccc(OCC(=O)N2CCCCCC2)c(Br)c1	none
O=[N+]([O-])c1cccc(NC(=S)N2CCc3ccccc32)c1	none | Myeloid diff inactive | GFP autofluor inactive
Cc1cccc(NC(=S)N/N=C/c2ccc([N+](=O)[O-])s2)c1	none | Myeloid diff inactive | GFP autofluor 62

Source: PubChem
